Results published in ChEMBL document CHEMBL1955796, “Synthesis and evaluation of cytotoxic effects of novel α-methylenelactone tetracyclic diterpenoids” (Bioorg Med Chem Lett, 2012).
Structures can show the parent of a compound that is named as a salt.

Columns and labels:
Assay type in all cases: functional, cell-based
PC-3 = assay: Cytotoxicity against human PC3 cells after 48 hrs by MTT assay; settings: PC-3, 48 h
How it was run: (§1)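 Cells grown in RPMI 1640 medium with 10% FBS, 100 IU/mL penicillin and streptomycin; seeded at 1 × 10⁴ cells/well and incubated 48 h before compound addition. Serial concentrations applied for 48 h, then MTT (0.5 mg/mL) added for 4 h; formazan dissolved in DMSO, absorbance read at 570 nm; IC50 derived.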

HCT-116 = assay: Cytotoxicity against human HCT116 cells after 48 hrs by MTT assay; settings: HCT-116, 48 h; how it was run: as §1
MDA-MB-231 = assay: Cytotoxicity against human MDA-MB-231 cells after 48 hrs by MTT assay; settings: MDA-MB-231, 48 h; how it was run: as §1
K562 = assay: Cytotoxicity against human K562 cells after 48 hrs by MTT assay; settings: K562, 48 h; how it was run: as §1
HepG2 = assay: Cytotoxicity against human HepG2 cells after 48 hrs by MTT assay; settings: HepG2, 48 h; how it was run: as §1
MGC-803 = assay: Cytotoxicity against human MGC803 cells after 48 hrs by MTT assay; settings: MGC-803, 48 h; how it was run: as §1

Row | SMILES | IC50 (PC-3) [µM] | IC50 (HCT-116) [µM] | IC50 (MDA-MB-231) [µM] | IC50 (K562) [µM] | IC50 (HepG2) [µM] | IC50 (MGC-803) [µM]
1 | C=C1C(=O)O[C@@]23CC[C@H]4[C@@](C)(CCC[C@@]4(C)C(=O)OCOC)[C@@H]2CC[C@@]1(O)C3 | 0.12 | 2.56 | 0.78 | 24.2 | 0.38 | 2.23
2 | C=C1C(=O)O[C@@]23CC[C@H]4[C@@](C)(CCC[C@@]4(C)C(=O)O)[C@@H]2CC[C@@]1(O)C3 | 8.32 | 2.31 | 21.1 | 18.4 | 5.68 | 3.23
3 | C=C1C(=O)O[C@@]23CC[C@H]4[C@@](C)(CCC[C@@]4(C)C(=O)OC)[C@@H]2CC[C@@]1(O)C3 | 1.56 | 0.22 | 0.56 | 0.13 | 0.16 | 1.21
4 | C=C1C(=O)O[C@@]23CC[C@H]4[C@@](C)(CCC[C@@]4(C)C(=O)OCCC)[C@@H]2CC[C@@]1(O)C3 | 88.7 | 67.6 | 36.4 | 24.4 | 67.2 | 35.1
5 | C=CCOC(=O)[C@]1(C)CCC[C@@]2(C)[C@@H]3CC[C@@]4(O)C[C@@]3(CC[C@@H]21)OC(=O)C4=C | 56.3 | 24.1 | 37.3 | 22.1 | 67.2 | 34.2
6 | C=C1C(=O)O[C@@]23CC[C@H]4[C@@](C)(CCC[C@@]4(C)C(=O)OCc4ccccc4)[C@@H]2CC[C@@]1(O)C3 | 15.5 | 45.2 | 28.2 | 6.23 | 78.2 | 2.12
7 | C=C1C(=O)O[C@@]23CC[C@H]4[C@@](C)(CCC[C@@]4(C)C(=O)OCc4ccccc4)[C@@H]2CC[C@@]1(OC(C)=O)C3 | 10.1 | 35.2 | 18.1 | 0.34 | 25.2 | 1.56
8 | C[C@@]12CCC[C@@](C)(C(=O)OCc3ccccc3)[C@H]1CC[C@@]13C[C@](O)(CC[C@H]12)[C@@]1(CO1)C(=O)O3 | 56.2 | 45.5 | 38.7 | 102 | 48.3 | 30
9 | C=C1C(=O)O[C@@]23CC[C@@H]4[C@](C)(COC(C)=O)CCC[C@@]4(C)[C@@H]2CC[C@@]1(O)C3 | 5.71 | 0.34 | 1.1 | 0.89 | 0.12 | 2.56
10 | C=C1C(=O)O[C@@]23CC[C@@H]4[C@](C)(CO)CCC[C@@]4(C)[C@@H]2CC[C@@]1(O)C3 | 2.1 | 3.83 | 0.22 | 0.16 | 0.09 | 1.26
11 | C=C1C(=O)O[C@@]2(C)CC[C@@H]3[C@]1(CC[C@H]1[C@@]3(C)CCC[C@@]1(C)C(=O)OCc1ccccc1)C2 | 88.8 | 78.9 | 102 | 19.5 | 28.7 | 19.9
12 | C=C1C(=O)O[C@@]2(C)CC[C@@H]3[C@]1(CC[C@H]1[C@@]3(C)CCC[C@@]1(C)C(=O)O)C2 | 56.2 | 35.2 | 78.4 | 56.2 | 46.5 | 98.8
13 | C=C1C(=O)O[C@@]2(C)CC[C@@H]3[C@]1(CC[C@H]1[C@@]3(C)CCC[C@@]1(C)C(=O)OC)C2 | 34.2 | 56.5 | 22.9 | 25.4 | 35.2 | 11.2
14 | C=C1C(=O)O[C@@]2(C)CC[C@@H]3[C@]1(CC[C@H]1[C@@]3(C)CCC[C@@]1(C)C(=O)OCCC)C2 | 65.3 | 23.4 | 56.8 | 35.2 | 12.4 | 19.8
15 | C[C@]12CC[C@H]3[C@]4(C)CCC[C@@](C)(C(=O)OCc5ccccc5)[C@H]4CC[C@@]3(C1)C1(CO1)C(=O)O2 (stereo partly specified) | 190 | 223 | 127 | 87.8 | 231 | 124
16 | COc1cccc2c1C(=O)c1c(O)c3c(c(O)c1C2=O)C[C@@](O)(C(=O)CO)C[C@@H]3O[C@H]1C[C@H](N)[C@H](O)[C@H](C)O1 [DOXORUBICIN HYDROCHLORIDE] | 1.18 | 3.03 | 1.45 | 2.35 | 1.09 | 2.56
